Data on 60 compounds can be found in PubChem BioAssay AID463210 (The Scripps Research Institute Molecular Screening Center, 2010).

The campaign covered roughly 330,000 compounds. About 300 (0.091%) were called active. This excerpt belongs to a sample that is enriched for actives. Values without a mark were called inactive.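 The calls were made as follows: active = percent activation above the screen-wide mean plus 3 SD (cut at about 25% in these data); inactive = the rest.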

The target of the assay is Caspase-7 (Homo sapiens) (UniProt P55210). Briefly: procaspase-7 activators, primary screen, counter-screen for procaspase-3 activator project, biochemical, absorbance, HTS, human (AID 463210). The conditions noted are these: recombinant procaspase-7, Ac-DEVD-pNA absorbance 405 nm; at 8.5 µM; stronger effect = higher value; D23A/D198A/D206A triple mutant, cannot self-cleave; scale: DMSO 0, 5 µM enzyme 100. The gist of the method: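 System: Uncleavable procaspase-7 mutant enzyme; Amount: 2 µM procaspase-7 mutant as dispensed; Schedule: 1 h compound preincubation, 2 h substrate cleavage, 25 °C; Measured by: 405 nm absorbance of p-nitroaniline; Evaluation: percent activation from buffer-corrected 0–120 min absorbance change; Control set: low DMSO alone, high DMSO plus 5 µM PC-7.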
Chain of Caspase-7 (Homo sapiens) (P55210 whole entry D23A/D198A/D206A): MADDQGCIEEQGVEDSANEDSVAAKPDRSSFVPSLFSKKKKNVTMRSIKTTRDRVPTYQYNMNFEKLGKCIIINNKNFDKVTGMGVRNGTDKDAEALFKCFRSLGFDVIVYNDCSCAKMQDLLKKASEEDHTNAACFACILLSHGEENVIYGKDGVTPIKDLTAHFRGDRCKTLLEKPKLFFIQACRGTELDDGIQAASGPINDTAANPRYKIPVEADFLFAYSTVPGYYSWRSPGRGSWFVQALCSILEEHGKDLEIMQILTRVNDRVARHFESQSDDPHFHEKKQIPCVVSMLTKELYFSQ
(In general: A counterscreen serves to expose hits that act by an unwanted route or on another target.)
Regarding `CC(=O)c1ccc(OC(=O)N2CCOCC2)cc1`, the activation was -1.27%.
`Cc1ccc(S(=O)(=O)NCC(=O)N(CC(=O)NCC2CCCO2)c2cccc(F)c2)cc1` (stereo not given): the activation is -1.1%.
On to `CCCCS(=O)c1snnc1C` (stereo not given), for which the activation was -3.16%.
Regarding `Cc1coc2c1c(C)cc1oc(=O)c(CC(=O)NCC(=O)N[C@H](C(=O)O)C(C)C)c(C)c12`, the activation is -1.78%.
With `CCOC(=O)/C=C/c1ccc(C(F)(F)F)cc1S(=O)(=O)NC(C)(C)C`, the activation was 2.37%.
Consider `Cc1ccc(Cc2cncc(O)c2)cc1S(=O)(=O)O`, for which the activation is 10.6%.
As to `Cc1cc(C)c(C)c(S(=O)(=O)N2CCN(C(=O)c3ccc4c(=O)n5c(nc4c3)CCC5)CC2)c1C`, the activation was 0.83%.
For the compound `Cc1cc(Cl)c2oc(C(=O)N3CCC(O)(c4ccccc4)CC3)c(C)c2c1`, the activation is -0.4%.
With `COc1ccc(CCNC2=C(Cl)C(=O)N(Cc3ccccc3)C2=O)cc1OC`, the activation is -9.7%.
The figure for `CCN(CC)c1ccc2oc(=O)c(C)nc2c1` is 40.2% (active).
The figure for `O=C1OCCN1C(=O)[C@H]1[C@H](c2ccc(F)cc2)C(c2ccccc2)=NN1c1ccc(Br)cc1` is 28.9% (active); for `COC(=O)c1ccc(N2CCOCC2)c(NC(=O)c2ccc(Br)o2)c1` it is 1.06%; for `COC(=O)c1cccnc1NC(=S)NC(C)C` it is 3.88%.
On to `CC(C(=O)N1CCN(c2ccccc2F)CC1)c1ccc([N+](=O)[O-])cc1` (stereo not given), for which the activation was -5.29%.
For the compound `Cc1cc(C)cc(Oc2c(C(F)(F)F)oc3cc(OCC(=O)O)ccc3c2=O)c1`, the activation was -4.44%.
Consider `CCOC(=O)C1(CCOc2ccccc2)CCN(Cc2cc(OC)cc(OC)c2)CC1`, for which the activation is -7.5%.
The figure for `Cc1[nH]n(C(N)=S)c(=O)c1N=Nc1ccc(Cl)cc1Cl` is -4.08%; for `CCn1c2ccccc2c2cc(NC(=O)C/C(C)=N/NC(=O)c3ccccc3N)ccc21` it is -4.21%.
As to `CN=C1SC(CC(=O)Nc2ccc(C(=O)O)cc2)C(=O)N1C` (stereo not given), the activation was 1.33%.
As for `COc1ccc(Nc2ncnc3ccc(Br)cc23)c(OC)c1`, the activation was -0.33%.
For `CC1(C)Cc2c(C#N)c(SCc3nc4ccccc4[nH]3)nc(N3CCOCC3)c2CO1`, the activation was 33% (active).
In the case of `COc1ccccc1CNC(=O)COC(=O)CNS(=O)(=O)c1ccc(NC(C)=O)cc1`, the activation is 7.44%.
As for `Cc1ccc2c(CC(=O)NCc3cccs3)coc2c1`, the activation was -3.04%.
With `Cn1c(CCCOc2ccc(Cl)cc2Cl)n[nH]c1=S`, the activation is -19.3%.
On to `CCOC(=O)C1=C(CN2CCc3ccccc32)NC(=O)NC1c1cc(C)ccc1C` (stereo not given), for which the activation was 1.19%.
Take `CCOC(=O)[C@@H]1[C@H]2COc3cc(OC)ccc3[C@@H]2N2C(=O)N(c3cccc(C)c3)C(=O)[C@@]12C`: the activation is -1.89%.
With `S=C(Nc1ccc(Br)cc1)NC1CCN(Cc2ccccc2)CC1`, the activation was -4.11%.
For `O=C1CN(C(=O)c2cc(F)cc(F)c2)c2ccccc2N1`, the activation is 2.59%.
Consider `COc1ccc(N2CCN(S(=O)(=O)c3cc4c5c(c3)C(C)C(=O)N5CCC4)CC2)cc1` (stereo not given), for which the activation was 4.7%.
Consider `COc1ccc(/C=N/Nc2nc3ccccc3c(=O)[nH]2)cc1`, for which the activation is 28.9% (active).
`Cn1nc(C(F)(F)F)c(-c2ccc(F)cc2)c1NC(=O)CSCC(=O)O`: the activation is 3.17%.
`COc1ccc(/C=N/Nc2nc(-c3ccc(C)cc3)c(C#N)c(=O)[nH]2)cc1`: the activation was 1.13%.
`CCOc1cc(C(=O)Nc2c(C)ccc3nsnc23)cc(OCC)c1OCC`: the activation is -0.81%.
`COc1ccc(COCCN2CCN(S(=O)(=O)c3ccccc3)CCC2=O)cc1`: the activation is -12.7%.
For the compound `CCOc1cc(C(=O)OCC(=O)Nc2cccc(C)c2)ccc1OCC(=O)N1CCOCC1`, the activation was 15.3%.
As to `CCCCCCCCCCOC(=O)Cn1c(COc2ccc(C)cc2)[n+](C)c2ccccc21`, the activation was 0.03%.
For `CCC(CC)NC(=O)CSc1nnc(-c2c[nH]c3ccccc23)o1`, the activation was -2.98%.
As for `O=S(=O)(NCCSc1ccccn1)c1ccc(Cl)cc1`, the activation was -2.06%.
The figure for `C=CCN(C(=O)Nc1ccc2oc(C)nc2c1)c1ccccc1` is -21.8%; for `COc1ccc(CNS(=O)(=O)c2cc(-c3cc(C)no3)ccc2C(C)C)cc1` it is 7.17%.
`O=C(Cc1ccccc1F)NC1CCSc2ccccc21` (stereo not given): the activation was -1.51%.
Consider `CC(CCc1ccccc1)NC(=O)COC(=O)c1ccc(F)cc1` (stereo not given), for which the activation is 4.27%.
Regarding `Cn1c(C(=O)O)ccc1S(=O)(=O)N(Cc1ccccc1)Cc1ccccc1`, the activation was -2.76%.
As to `C=CCN(c1ccccc1C(=O)NCC(=O)OCC)S(=O)(=O)c1ccc(C)cc1`, the activation is 4.75%.
As to `CSCc1cc(N2CCOCC2)nc(SCc2ccc(Cl)cc2Cl)n1`, the activation was -1.6%.
As to `CCCNC(=S)N1CCCC(c2nc3ccccc3[nH]2)C1` (stereo not given), the activation is 6.91%.
With `Cc1csc(/N=C/N(C)C)c1C#N`, the activation is -2.59%.
For `Nc1cccc2c1C(=O)N(Cc1nnc(-c3ccccc3Br)o1)C2=O`, the activation was 64.5% (active).
As for `Cc1cccc(N2CC(C)Cn3c2nc2c3c(=O)n(CC(=O)OCc3ccccc3)c(=O)n2C)c1` (stereo not given), the activation is 1.17%.
For the compound `CCN(CC)c1ccc(C(=O)Nn2c(C)nc3ccccc3c2=O)cc1`, the activation is -1.52%.
The figure for `COc1ccc(C(=O)N2CCCCC2C(=O)Nc2ccc(-n3nc(C)cc3C)cc2)o1` (stereo not given) is 0.38%; for `COc1ccc(S(=O)(=O)NCC2CCCN(C(=O)c3occc3C)C2)cc1` (stereo not given) it is -3.49%.
Turning to `COC(=O)c1ccc(CN2CCN(CCCc3ccccc3)C(CCO)C2)cc1` (stereo not given), the activation is 2.25%.
`COc1ccc(-c2onc3ccc(C(C)=O)cc23)cc1`: the activation is 68.7% (active).
For `Cc1ccc(S(=O)(=O)N(CC(=O)NCCSC2CCCCC2)c2ccccc2F)cc1`, the activation is 12.3%.
For `CC(=O)N[C@@H](C)C(=O)N1CCC(n2nccc2NC(=O)CCCc2ccccc2)CC1`, the activation was 8.17%.
Regarding `O=C(NCCN1CCOC1=O)C1CCC(=O)N(CCc2ccc(Cl)cc2)C1` (stereo not given), the activation was -3.88%.
For `Nc1c(-c2cccc(Cl)c2)cnn1-c1cccc([N+](=O)[O-])c1`, the activation is -13%.
As to `CC1(C)Cc2c(sc(NC(=O)C(=O)NCC3CCCO3)c2C(=O)O)CO1` (stereo not given), the activation is 1.97%.
`CCCn1c(C)cc(/C=C(\C#N)C(=O)OCC(=O)N(C)c2c(N)n(Cc3ccccc3)c(=O)[nH]c2=O)c1C`: the activation is -1.74%.
